The nature of data set [1]: Volume of distribution in Beagle dog. Particulars: in vivo, read-out: Vdss. The format is ADME, organism-based, Canis lupus familiaris.
Data set [2] can be described thus: Cmax in Sprague-Dawley rat. The data set is classed as ADME, organism-based. The settings on record: in vivo.
A short description of data set [3]: Cmax in Beagle dog. The format is ADME, organism-based, Canis lupus familiaris. Particulars: in vivo.
A short description of data set [4]: Clearance in Sprague-Dawley rat. The data set is classed as ADME, organism-based. Particulars: in vivo.
The target of data set [5] is T1, C-C chemokine receptor type 1 (Homo sapiens) (UniProt P32246).
T1 sequence (whole entry): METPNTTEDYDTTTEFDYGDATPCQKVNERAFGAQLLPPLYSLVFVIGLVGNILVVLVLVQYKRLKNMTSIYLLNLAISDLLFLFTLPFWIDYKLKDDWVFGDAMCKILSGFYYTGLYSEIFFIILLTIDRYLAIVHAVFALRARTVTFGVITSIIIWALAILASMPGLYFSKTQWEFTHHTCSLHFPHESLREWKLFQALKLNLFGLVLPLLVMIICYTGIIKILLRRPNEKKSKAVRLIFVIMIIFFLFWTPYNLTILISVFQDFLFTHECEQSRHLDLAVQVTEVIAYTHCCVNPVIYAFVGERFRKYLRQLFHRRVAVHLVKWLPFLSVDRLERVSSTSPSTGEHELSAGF
The experiment in a line: Inhibition of CCR1 at 1uM.

Data set [6] deals with Substance-P receptor (Homo sapiens) (UniProt P25103). The experiment in a line: Inhibition of NK1 receptor at 1uM.
Sequence of Substance-P receptor (Homo sapiens) (P25103 whole entry): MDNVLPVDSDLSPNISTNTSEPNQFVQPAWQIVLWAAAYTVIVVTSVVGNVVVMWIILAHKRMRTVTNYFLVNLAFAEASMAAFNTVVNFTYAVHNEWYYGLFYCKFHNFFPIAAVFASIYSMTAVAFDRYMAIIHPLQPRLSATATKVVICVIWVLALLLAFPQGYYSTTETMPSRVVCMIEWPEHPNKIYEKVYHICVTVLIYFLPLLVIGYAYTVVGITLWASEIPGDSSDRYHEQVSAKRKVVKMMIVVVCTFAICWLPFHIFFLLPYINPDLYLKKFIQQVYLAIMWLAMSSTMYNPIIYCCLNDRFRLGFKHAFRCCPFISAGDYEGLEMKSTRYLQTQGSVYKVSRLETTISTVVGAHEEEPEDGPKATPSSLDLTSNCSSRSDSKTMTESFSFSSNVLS
The target of data set [7] is T2, C-C chemokine receptor type 3 (Homo sapiens) (UniProt P51677).
T2 sequence (whole entry): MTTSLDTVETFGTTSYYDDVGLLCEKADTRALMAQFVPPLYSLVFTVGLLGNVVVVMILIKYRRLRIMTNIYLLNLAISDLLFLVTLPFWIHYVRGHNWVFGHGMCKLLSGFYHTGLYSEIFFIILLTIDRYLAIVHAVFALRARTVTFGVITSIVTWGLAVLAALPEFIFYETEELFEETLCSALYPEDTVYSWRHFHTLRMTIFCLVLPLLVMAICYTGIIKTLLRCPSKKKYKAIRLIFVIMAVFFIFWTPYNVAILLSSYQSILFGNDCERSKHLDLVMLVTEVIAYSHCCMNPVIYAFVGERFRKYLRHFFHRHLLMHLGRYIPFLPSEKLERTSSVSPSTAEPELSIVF
The data set is described as follows: Inhibition of CCR3 at 1uM.

Data set [8] in a line: Bioavailability in Beagle dog. The data set is classed as ADME, organism-based, Canis lupus familiaris. The settings on record: in vivo.
Data set [9] concerns the target C-X-C chemokine receptor type 4 (Homo sapiens) (UniProt P61073). The data set is described as follows: Inhibition of CXCR4 at 1uM.
The target in data set [10] is C-C chemokine receptor type 5 (Homo sapiens) (UniProt P51681). The experiment in a line: Inhibition of CCR5 at 1uM.
Sequence of C-C chemokine receptor type 5 (Homo sapiens) (P51681 whole entry, looked up): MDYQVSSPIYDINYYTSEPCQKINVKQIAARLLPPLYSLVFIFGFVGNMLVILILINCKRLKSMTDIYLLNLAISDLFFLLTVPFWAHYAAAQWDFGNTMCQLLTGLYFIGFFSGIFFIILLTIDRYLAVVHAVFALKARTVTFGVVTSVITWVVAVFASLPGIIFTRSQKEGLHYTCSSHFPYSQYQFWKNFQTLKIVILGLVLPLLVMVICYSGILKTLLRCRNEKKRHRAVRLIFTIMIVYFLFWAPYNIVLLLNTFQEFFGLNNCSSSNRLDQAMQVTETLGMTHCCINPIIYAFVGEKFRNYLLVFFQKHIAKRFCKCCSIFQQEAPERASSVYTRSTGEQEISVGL
A short description of data set [11]: Clearance in Beagle dog. The data set is classed as ADME, organism-based, Canis lupus familiaris. Particulars: in vivo.
The nature of data set [12]: Bioavailability in Sprague-Dawley rat. The data set is classed as ADME, organism-based. The settings on record: in vivo.
Data set [13] concerns the target T3, C-C chemokine receptor type 2 (Homo sapiens, UniProt P41597). The experiment in a line: Displacement of [125I]MCP1 from human CCR2 expressed in monocytes. The format is cell-based. The gist of the method:
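Human CCR2 binding was read as inhibition of 125I-MCP-1 binding to monocyte cells stably transfected with CCR2. The assay was run in the presence of 0.5% BSA, using membranes of these cells.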
A general note: Displacement assays read how much labelled ligand stays bound in the presence of the test substance.
Target sequence in this assay (P41597 whole entry): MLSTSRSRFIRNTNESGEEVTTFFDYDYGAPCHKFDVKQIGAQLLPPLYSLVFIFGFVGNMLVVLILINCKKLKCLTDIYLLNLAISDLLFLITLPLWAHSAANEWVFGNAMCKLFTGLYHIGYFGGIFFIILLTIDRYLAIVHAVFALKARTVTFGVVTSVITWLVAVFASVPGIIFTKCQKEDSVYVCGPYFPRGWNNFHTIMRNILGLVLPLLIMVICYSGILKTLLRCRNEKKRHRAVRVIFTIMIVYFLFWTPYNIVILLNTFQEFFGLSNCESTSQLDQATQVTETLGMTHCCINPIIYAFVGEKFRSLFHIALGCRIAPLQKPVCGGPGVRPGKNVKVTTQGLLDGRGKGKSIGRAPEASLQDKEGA

Data set [14] addresses T4, C-C chemokine receptor type 4 (Homo sapiens) (UniProt P51679).
T4 sequence (whole entry): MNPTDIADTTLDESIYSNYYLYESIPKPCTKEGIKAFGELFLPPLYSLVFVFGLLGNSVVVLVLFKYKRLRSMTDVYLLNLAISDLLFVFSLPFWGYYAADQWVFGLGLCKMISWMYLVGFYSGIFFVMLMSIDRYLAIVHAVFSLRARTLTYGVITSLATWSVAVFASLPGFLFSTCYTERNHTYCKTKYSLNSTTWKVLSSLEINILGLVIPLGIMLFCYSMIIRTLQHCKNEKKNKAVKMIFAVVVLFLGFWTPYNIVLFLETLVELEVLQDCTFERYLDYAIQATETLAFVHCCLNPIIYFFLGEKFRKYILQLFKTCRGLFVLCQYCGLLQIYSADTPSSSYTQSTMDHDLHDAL
The experiment in a line: Inhibition of CCR4 at 1uM.

A short description of data set [15]: Half life in Beagle dog. The format is ADME, organism-based, Canis lupus familiaris. The settings on record: in vivo.
Data set [16] in a line: Tmax in Sprague-Dawley rat. The format is ADME, organism-based. The settings on record: in vivo.
Data set [17] in a line: Tmax in Beagle dog. The format is ADME, organism-based, Canis lupus familiaris. Particulars: in vivo.
The nature of data set [18]: Volume of distribution in Sprague-Dawley rat. The data set is classed as ADME, organism-based. Particulars: in vivo, read-out: Vdss.
Data set [19] in a line: Half life in Sprague-Dawley rat. The settings on record: in vivo. The data set is classed as ADME, organism-based.
The target in data set [20] is T3, C-C chemokine receptor type 2. The experiment in a line: Displacement of [125I]MCP-1 from human CCR2 expressed in monocytes 1 uM. The format is cell-based.
Target sequence in this assay (P41597 whole entry, looked up): as the sequence (P41597 whole entry) above

The text below walks through data of ChEMBL document CHEMBL1143782, “Alpha-aminothiazole-gamma-aminobutanoic amides as potent, small molecule CCR2 receptor antagonists” (Bioorg Med Chem Lett, 2007).

Sequence of C-X-C chemokine receptor type 4 (Homo sapiens) (P61073 whole entry): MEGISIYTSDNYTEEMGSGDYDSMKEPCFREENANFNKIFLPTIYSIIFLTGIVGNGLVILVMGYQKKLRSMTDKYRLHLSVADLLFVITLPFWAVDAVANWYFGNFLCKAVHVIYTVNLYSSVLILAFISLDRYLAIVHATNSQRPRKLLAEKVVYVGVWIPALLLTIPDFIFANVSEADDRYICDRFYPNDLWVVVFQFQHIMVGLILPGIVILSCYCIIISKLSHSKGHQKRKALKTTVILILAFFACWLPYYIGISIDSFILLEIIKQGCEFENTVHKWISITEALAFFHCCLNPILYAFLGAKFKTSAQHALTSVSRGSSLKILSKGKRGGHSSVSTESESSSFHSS

As for `CC(=O)Nc1nc(C(CCN2CCC(c3ccccc3)CC2)C(=O)NCc2cc(C(F)(F)F)cc(C(F)(F)F)c2)cs1` (stereo unspecified), the Vd worked out at 4 L/kg in data set [1] and 5.3 L/kg in data set [18]. The peak concentration (Cmax) in data set [2] is 64 nM; in [3] it was 18 nM. The clearance in data set [4] came to 52.5 mL/min/kg; in data set [11], 21.6 mL/min/kg. Besides, the inhibition in data set [5] is 66%; in data set [6] it was 56%; in [7], 7%; in [9], 27%; in data set [10] it was 44%; in [14], 86%. The bioavailability in data set [8] was found to be 1.6%; in data set [12] it was 17%. Further, the IC50 in [13] was found to be 5.2 nM. Also, the values for the half-life in data set [15] and in [19] were 2.28 h and 1.4 h, respectively. Moreover, the values for the time to peak (Tmax) in data set [16] and in data set [17] were 2.2 h and 0.5 h, respectively.

`Nc1nc(C(CCN2CCN(c3ccc(F)cc3)CC2)C(=O)NCc2cc(C(F)(F)F)cc(C(F)(F)F)c2)cs1` (stereo unspecified): in data set [20], the inhibition was 70%.

`COC(=O)Nc1nc([C@@H](CCN2CCC(c3ccccc3)CC2)C(=O)NCc2cc(C(F)(F)F)cc(C(F)(F)F)c2)cs1` came in with an inhibition in data set [20] of 85%.

One may read the Cmax as the peak of the concentration-time curve. In general, clearance refers to a measure of how efficiently the substance is removed, as volume per time. By inhibition is commonly meant the percentage by which the read-out fell short of the control. The bioavailability is the share of a dose that reaches the circulation, judged against a reference dose that is usually intravenous. A higher bioavailability goes with good availability. What is called IC50 is the midpoint of a concentration-inhibition curve. The term half-life denotes the time in which the quantity being followed falls by half. Low values mean fast loss, high ones slow loss. Usually Tmax stands for the time at which the peak concentration occurs.
